Legend:
[1] = target: T1, Tyrosinase (Mus musculus) (UniProt P11344); experiment: Inhibition of tyrosinase in mouse B16F10 cells assessed as remaining melanin production at 20 uM relative to control; conditions: B16-F10
T1 sequence (whole entry): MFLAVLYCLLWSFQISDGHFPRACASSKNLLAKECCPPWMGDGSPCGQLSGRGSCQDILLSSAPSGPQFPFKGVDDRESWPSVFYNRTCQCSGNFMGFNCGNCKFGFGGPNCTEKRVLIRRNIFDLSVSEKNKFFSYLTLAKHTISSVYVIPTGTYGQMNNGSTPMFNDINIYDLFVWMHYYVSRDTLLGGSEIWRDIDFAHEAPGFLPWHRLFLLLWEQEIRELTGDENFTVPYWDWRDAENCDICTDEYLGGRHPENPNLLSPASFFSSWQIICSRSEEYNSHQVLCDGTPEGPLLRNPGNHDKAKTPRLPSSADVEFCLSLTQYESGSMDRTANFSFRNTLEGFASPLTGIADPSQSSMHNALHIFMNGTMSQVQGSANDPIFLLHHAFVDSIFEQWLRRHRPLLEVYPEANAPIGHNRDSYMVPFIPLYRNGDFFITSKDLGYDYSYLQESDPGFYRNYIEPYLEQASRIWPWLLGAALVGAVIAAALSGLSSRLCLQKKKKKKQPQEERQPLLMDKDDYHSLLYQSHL

[2] = target: T1, Tyrosinase (Mus musculus); experiment: Inhibition of tyrosinase in mouse B16F10 cells assessed as remaining melanin production at 50 uM relative to control; conditions: B16-F10
[3] = target: T2, Tyrosinase (Agaricus bisporus) (UniProt O42713); experiment: Non-competitive inhibition of mushroom tyrosinase using L-tyrosine as substrate by Lineweaver-Burk plots analysis
T2 sequence (whole entry): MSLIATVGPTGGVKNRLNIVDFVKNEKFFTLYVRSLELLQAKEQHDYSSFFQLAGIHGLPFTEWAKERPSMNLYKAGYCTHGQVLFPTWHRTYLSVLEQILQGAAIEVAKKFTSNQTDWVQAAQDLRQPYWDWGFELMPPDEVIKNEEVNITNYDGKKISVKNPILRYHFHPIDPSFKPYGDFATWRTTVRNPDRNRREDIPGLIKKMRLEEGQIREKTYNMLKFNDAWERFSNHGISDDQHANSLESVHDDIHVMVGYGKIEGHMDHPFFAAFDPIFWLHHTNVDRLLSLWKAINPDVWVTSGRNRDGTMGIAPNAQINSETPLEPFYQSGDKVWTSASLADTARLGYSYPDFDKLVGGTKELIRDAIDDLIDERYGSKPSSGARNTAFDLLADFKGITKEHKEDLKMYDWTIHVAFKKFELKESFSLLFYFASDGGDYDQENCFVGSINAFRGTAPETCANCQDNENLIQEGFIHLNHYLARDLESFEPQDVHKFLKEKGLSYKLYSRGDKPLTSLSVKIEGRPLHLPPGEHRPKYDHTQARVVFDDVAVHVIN
Outline: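 Absorbance at 475 nm read at 30 °C in PBS with 5% DMSO. Global nonlinear Michaelis–Menten fitting over four inhibition models gave Vmax, Km, Kic and Kiu, with the model chosen by minimal χ2.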

[4] = target: T1, Tyrosinase (Mus musculus); experiment: Inhibition of tyrosinase in mouse B16F10 cells assessed as remaining melanin production at 10 uM relative to control; conditions: B16-F10
Tyrosinase [5] = target: T3, Tyrosinase (Agaricus bisporus, UniProt O42713); experiment: Inhibition of mushroom tyrosinase using L-tyrosine as substrate
T3 sequence (O42713 whole entry): T2 sequence (whole entry)

[6] = target: T2, Tyrosinase (Agaricus bisporus); experiment: Binding affinity to mushroom tyrosinase assessed as fluorescence quenching
[7] = target: T1, Tyrosinase (Mus musculus); experiment: Inhibition of tyrosinase in mouse B16F10 cell lysates using DOPA as substrate relative to control; type: cell-free; design: concentration or dose not given beside the values; conditions: B16-F10, concentration not given here
[8] = Cytotoxicity against mouse B16F10 cells assessed as cell survival at 50 uM after 48 hrs by MTT assay; type: cell-based, B16-F10; conditions: read-out: Survival
Tyrosinase [9] = target: T3, Tyrosinase; experiment: Competitive inhibition of mushroom tyrosinase using L-tyrosine as substrate by Lineweaver-Burk plots analysis
Outline: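 Global nonlinear Michaelis–Menten fitting over four inhibition models gave Vmax, Km, Kic and Kiu, with the model chosen by minimal χ2.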

| Structure (SMILES) | residual activity [1] | residual activity [2] | Kic [3] | residual activity [4] | IC50 (Tyrosinase [5]) | KSV [6] | inhibition [7] | viability at 48 h, 50 µM [8] | Ki (Tyrosinase [9]) |
| --- | --- | --- | --- | --- | --- | --- | --- | --- | --- |
| CCCc1cc(C(N)=S)ccn1 [PROTIONAMIDE] | 103% | 100% | 2.4 µM | 105% | 4.5 µM | 10.2 ×10³ /M | 84% | 121% | – |
| CCc1cc(C(N)=S)ccn1 [ETHIONAMIDE] | 104% | 104% | 1.9 µM | 107% | 4 µM | 9.5 ×10³ /M | 88% | 106% | – |
| NC(=S)c1ccccc1 | 93% | 63% | 0.7 µM | 103% | 2.8 µM | 9.2 ×10³ /M | 72% | 117% | – |
| NC(=S)c1ccccn1 | 80% | 56% | 2.7 µM | 98% | 14.4 µM | 9 ×10³ /M | 78% | 105% | – |
| CC(=O)Nc1ccccc1 [ACETANILIDE] | 103% | 102% | – | 105% | > 1000 µM | 1 ×10³ /M | 99% | 116% | – |
| NC(=S)c1ccncc1 | 103% | 104% | 22.3 µM | 106% | 43.8 µM | 7.5 ×10³ /M | 93% | 110% | – |
| NNC(=O)c1ccncc1 [ISONIAZID] | 100% | 102% | – | 104% | > 1000 µM | 1.7 ×10³ /M | 97% | 103% | – |
| CC(=S)Nc1ccccc1 | 75% | 57% | – | 91% | 4.1 µM | 8.3 ×10³ /M | 42% | 116% | 1.2 µM |
| NC(=S)Nc1ccccc1 [PHENYLTHIOUREA] | 55% | 54% | – | 63% | – | 2.4 ×10³ /M | 27% | 106% | – |
| NC(=S)c1cccnc1 | 104% | 106% | 4.3 µM | 109% | 7.5 µM | 8.5 ×10³ /M | 83% | 108% | – |
